# Experimental data from different studies.
# Each line is one published result; the experiments were not run side by side.
# Cell line: HepG2
# Effect on: cell growth or viability
Compound,test,setting,CC50 [µM]
CC(C)c1c(C(=O)Nc2ccccc2)c(-c2ccccc2)c(-c2ccc(F)cc2)n1CC[C@@H](O)C[C@@H](O)CC(=O)O,MTT,24 h,~100
COc1ccc(NC(=O)N2CCCCN3[C@H](COCCC(=O)O)[C@H](c4ccc(C#Cc5ccccc5)cc4)[C@@H]3C2)cc1,,,> 40
Cc1cnc(Nc2ccc(C(=O)N3CCC(N4CCCC4)CC3)cc2)nc1-c1ccc(Cl)s1,,44 h,10.5
N=C(N)N1CC=C(c2coc(C(=O)Nc3ccc(C4=CCN(C(=N)N)CC4)c(F)c3)c2)CC1,MTS,24 h,129
CCOC(=O)c1cn(CC(c2cn(C)c3ccc(C)cc23)c2cn(C)c3ccc(C)cc23)c(C)c1C(=O)OC,MTS,24 h,> 20
O=C(c1ccc(Nc2ncc(Cl)c(-c3ccc(Cl)s3)n2)cc1)N1CCC(N2CCCC2)CC1,,44 h,5.1
CC(=O)Nc1ccc(O)cc1,ATP luminescence,,> 1000
COC(=O)c1c(C)ncn1CC(c1c[nH]c2ccc(C)cc12)c1c[nH]c2ccc(C)cc12,MTS,24 h,> 20
NCC(=O)CCC(=O)O,ATP luminescence,,> 1000
Cc1cn(CC(c2cn(C)c3ccccc23)c2cn(C)c3ccccc23)nn1,MTS,24 h,> 20
N=C(N)NCc1ccc(NC(=O)c2ccc(C(=O)Nc3ccc(C4=CCN(C(=N)N)CC4)cn3)cc2)cc1,MTS,24 h,353
COC(=O)c1c(C)ncn1CC(c1c[nH]c2cc(Br)ccc12)c1c[nH]c2cc(Br)ccc12,MTS,24 h,> 20
N=C(N)NCc1ccc(NC(=O)c2ccc(C(=O)Nc3ccc(C4=CCN(C(=N)N)CC4)cc3)nc2)cc1,MTS,24 h,> 117
Cc1cc(Nc2ccc(S(F)(F)(F)(F)F)cc2)n2ccnc2n1,,,> 50
CCOC(=O)c1c(C)ncn1CC(c1cn(C)c2ccc([N+](=O)[O-])cc12)c1cn(C)c2ccc([N+](=O)[O-])cc12,MTS,24 h,> 20
N=C(N)NCc1ccc(NC(=O)c2ccc(C(=O)Nc3cnc(C4=CCN(C(=N)N)CC4)cn3)cc2)cc1,MTS,24 h,585
